Data: paper PMC3651860 (Journal of the American Chemical Society, 2011)
“Also recorded” adds a separate entry of the source. Like-named read-outs stand apart in the source and are kept apart here. Primed or numbered codes have the meaning given here. Biotin′ = not defined here; Az8 = not defined here

Experiments:
[1] = tested on: Akt1-S473E-T308P; conditions: read-out: KM (literature); ATP; ref 21 (Klein et. al.); cited from earlier work
[2] = tested on: Akt1-S473E-T308P; assay: Competitive enzyme kinetic assays of Akt1 with triligand; format: biochemical
Outline: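 Akt1 kinase domain (S473E mimic, Hi5 insect-cell expressed, T308-phosphorylated form) assayed at varying peptide-substrate or ATP concentrations across varying test compound concentrations. KM and Vmax were fitted by nonlinear regression. Ki came from negative x-intercepts of Dixon plots (1/v vs [compound], varying ATP), and Ki' from intercepts of Cornish-Bowden plots ([peptide]/v vs [compound], varying peptide). Both are given as mean ± standard deviation.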

[3] = tested on: Akt-S473E; assay: ELISA with immobilized Akt-S473E; format: binding
Outline: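 Akt1-S473E kinase domain, expressed in Hi5 insect cells, was immobilized on Ni-NTA plates. It was incubated with varying concentrations of biotinylated test peptide. Binding signal was normalized to the binding observed at saturation.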

[4] = tested on: Akt1-S473E-T308P; assay: Akt1 kinase inhibition test of candidate anchor sequences; format: biochemical; conditions: Figure S6
Target sequence in this assay (P31749 150-480 S473E limits assumed): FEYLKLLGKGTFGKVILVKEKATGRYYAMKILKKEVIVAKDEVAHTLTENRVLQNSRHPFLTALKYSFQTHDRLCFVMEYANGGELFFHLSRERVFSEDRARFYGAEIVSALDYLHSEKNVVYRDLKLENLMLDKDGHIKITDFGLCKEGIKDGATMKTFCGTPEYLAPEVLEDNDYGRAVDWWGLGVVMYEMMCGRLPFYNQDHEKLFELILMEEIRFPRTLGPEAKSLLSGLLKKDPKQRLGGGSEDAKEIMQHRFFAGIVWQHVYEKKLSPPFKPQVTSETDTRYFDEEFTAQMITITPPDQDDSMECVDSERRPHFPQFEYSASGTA

[5] = tested on: AKT in fixed OVCAR3 cells; assay: Immunocytochemistry; format: cell-based; conditions: permeabilized OVCAR3 cells, unstimulated vs EGF+insulin
Outline: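 OVCAR3 cells were left unstimulated or treated with EGF plus insulin, then fixed and permeabilized. They were stained with fluorescein-labelled test compound, and a fluorescein-conjugated anti-Akt monoclonal antibody served as benchmark. Akt localization was imaged by immunofluorescence microscopy.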

[6] = tested on: Akt1; assay: ELISA-based binding analysis over a range of kinase concentrations, Akt1; conditions: Figure S18
[7] = tested on: GSK3β; assay: ELISA-based binding analysis over a range of kinase concentrations, GSK3β; conditions: Figure S18
[8] = molecular target: Akt1 kinase domain with the S473E mutation (Akt1-S473E)

For `Nc1ncnc2c1ncn2[C@@H]1O[C@H](COP(=O)(O)OP(=O)(O)OP(=O)(O)O)[C@@H](O)[C@H]1O` [ATP, reference compound], the Km [1] is given as 155 µM, the Vmax ([2]; Akt1-S473E-T308P, V vs. [ATP], variable [Triligand], nonlinear regression) is given as 98996 ± 8242 pmol/min/mg and the Km ([2]; read-out: KM (this work), Akt1-S473E-T308P, nonlinear regression (GraphPad), V vs. [ATP], variable [Triligand]) is given as 213 ± 25 µM.

For Az8-VFYRLGY-CONH2 [anchor peptide], the affinity ([3]; anchor peptide, Akt, assay of this value not stated at the place) was greater than 25 µM, the “inhibition of the Akt1 kinase” value ([4]; absence of the conjugated small molecule inhibitor (Ac7)) was roughly 95% and the “inhibition of the Akt1 kinase” value ([4]; presence of the conjugated small molecule inhibitor (Ac7)) was roughly 95%.

With “fluorescein-labeled triligand: fluorescein-labeled triligand employed as an ICC imaging agent (chain 1 VFYRLGY; chain 2 FWFLRG; chain 3 RHERI; N-terminal azido amino acid Az8 before V, joined through a 1,4-triazole to the Pra of the secondary peptide | N-terminal propargylglycine (Pra) before F, joined through a 1,4-triazole to Az8 of the an)” the “Akt localization in ICC (in words)” value [5] was “localization of Akt at the plasma membrane after cell stimulation”.

In the case of “triligand: tertiary peptide Ac-Az8-RHERI-CONH2 conjugated to the biligand to form a biotinylated branched triligand (chain 1 VFYRLGY; chain 2 FWFLRG; not fully specified; N-terminal azido amino acid Az8 before V, joined through a 1,4-triazole to the Pra of the secondary peptide; C-terminal biotin | N-terminal propargylglycine (Pra) before F, joined through a 1,4-triazo)”, the “affinity for Akt1 (in words)” value ([3]; comparison within anchor/biligand/triligand series) is reported as “only marginally improved over the biligand; also recorded: only a modest affinity improvement”, the “inhibitory potency (in words)” value [2] is reported as “low micromolar inhibitory potency” and the “effect on KM” value ([2]; ATP is the varied substrate) is reported as “no effect on KM”. The “effect on enzyme Vmax” value ([2]; increasing triligand concentration, varied [ATP] or varied [peptide]) was “reduction in the enzyme Vmax for both substrates”, the “effect on KM” value ([2]; peptide concentration is varied) was “KM decreases” and the inhibition mode ([2]; varied [ATP], variable [Triligand]) was “noncompetitive inhibition”. For the same molecule, the inhibition mode ([2]; varied [ATP], variable [Triligand], listed as Triligand) was “Noncompetitive”, the inhibition mode ([2]; varied [Peptide], variable [Triligand]) was “uncompetitive inhibition” and the “mode of inhibition / inhibitory mechanism, overall” value ([2]; with respect to ATP and peptide substrates) was “allosteric mode of inhibition; also recorded: triligand inhibition occurs in a noncompetitive fashion; also recorded: not competitive with respect to either the peptide or ATP binding site; also recorded: allosteric mechanism”. The “change of affinity for Akt1, biligand to triligand” value [6] was “increases modestly” and the “decrease of affinity for GSK3β, biligand to triligand” value [7] was “approximately 2 fold”.

With {Ac-Az8}-VFYRLGY-{Biotin′} (reading uncertain; also: printed as Ac-Az8-VFYRLGY-Biotin) [biotinylated anchor peptide Ac-Az8-VFYRLGY-Biotin] the Kd [8] was greater than 25 µM.
